Assay results from ChEMBL document CHEMBL1166008, “A new class of potential anti-tuberculosis agents: Synthesis and preliminary evaluation of novel acrylic acid ethyl ester derivatives” (Bioorg Med Chem, 2010).
≈ marks a conversion by molar mass, not a printed value.

Experiments:
[1] = system: Mycobacterium tuberculosis; assay: Antimycobacterial activity against Mycobacterium tuberculosis H37Rv after 48 hrs by green fluorescent protein-based assay; type: functional
In short: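 M. tuberculosis H37Rv carrying high-copy pHIGH22 plasmid expressing GFP. Killing read as loss of GFP fluorescence. Isoniazid and rifampin positive controls.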

[2] = system: Mycolicibacterium smegmatis; assay: Antimycobacterial activity against Mycobacterium smegmatis after 48 hrs by microtiter plate method; type: functional
In short: (§1)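 Broth microdilution MIC in Middlebrook 7H9 broth with 10% OADC. Mycobacterial cultures grown statically seven days in the same medium at 35 °C. Plates incubated 48 h at 35 °C and scored growth/no growth. Rifampin positive control.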

[3] = system: Escherichia coli; assay: Antibacterial activity against Escherichia coli ATCC 25922 after 18 to 24 hrs by microtiter plate method; type: functional
In short: (§2)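 Broth microdilution MIC in cation-adjusted Mueller–Hinton broth. Cultures grown statically overnight on tryptic soy agar at 35 °C. Plates incubated 18–24 h at 35 °C and scored growth/no growth. Tetracycline control included.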

[4] = system: Staphylococcus aureus; assay: Antibacterial activity against Staphylococcus aureus ATCC 29213 after 18 to 24 hrs by microtiter plate method; type: functional; in short: as §2
[5] = system: Bacillus cereus; assay: Antibacterial activity against Bacillus cereus after 18 to 24 hrs by microtiter plate method; type: functional; in short: as §2
[6] = system: Mycobacterium kansasii; assay: Antimycobacterial activity against Mycobacterium kansasii after 48 hrs by microtiter plate method; type: functional; in short: as §1
[7] = system: Mycobacterium intracellulare; assay: Antimycobacterial activity against Mycobacterium intracellular after 48 hrs by microtiter plate method; type: functional; in short: as §1
[8] = system: Mycolicibacterium fortuitum; assay: Antimycobacterial activity against Mycobacterium fortuitum after 48 hrs by microtiter plate method; type: functional; in short: as §1
[9] = system: Mycobacteroides chelonae; assay: Antimycobacterial activity against Mycobacterium chelonae after 48 hrs by microtiter plate method; type: functional; in short: as §1
[10] = system: Mycobacterium avium; assay: Antimycobacterial activity against Mycobacterium avium after 48 hrs by microtiter plate method; type: functional; in short: as §1
[11] = system: J774.A1; assay: Cytotoxicity against mouse J774A1 cells after 24 hrs by trypan blue exclusion assay; type: cell-based; details: J774.A1, 24 h
In short: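 Murine J774A.1 monocytes seeded at 1 × 10^6/well in RPMI 1640. Next day, twofold dilutions of drug in PBS added. Following day, trypan blue added for 10 min, then dead (blue) and live cells counted in three fields per well. IC50 taken as concentration giving 50% dead cells.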

Compound	MIC [1] [µg/mL]	MIC [2] [µg/mL]	MIC [3] [µg/mL]	MIC [4] [µg/mL]	MIC [5] [µg/mL]	MIC [6] [µg/mL]	MIC [7] [µg/mL]	MIC [8] [µg/mL]	MIC [9] [µg/mL]	MIC [10] [µg/mL]	IC50 [11] [µg/mL]
NNC(=O)c1ccncc1 [ISONIAZID]	0.25 (≈ 1.82 µM)	–	–	–	–	–	–	–	–	–	–
CCOC(=O)/C=C\Oc1ccccc1C(C)C	–	> 128	> 128	> 128	> 128	–	–	–	–	–	–
CCOC(=O)/C=C\n1cccn1	–	> 128	> 128	> 128	> 128	–	–	–	–	–	–
CCOC(=O)/C=C\Oc1cccc([N+](=O)[O-])c1	–	64 (≈ 270 µM)	> 128	64 (≈ 270 µM)	> 128	–	–	–	–	–	–
CCOC(=O)/C=C\Oc1cccc2ccccc12	–	64 (≈ 264 µM)	> 128	> 128	> 128	–	–	–	–	–	–
CCOC(=O)/C=C\Sc1nc2ccccc2s1	25 (≈ 94.2 µM)	32 (≈ 121 µM)	> 128	> 128	> 128	8 (≈ 30.1 µM)	16 (≈ 60.3 µM)	16 (≈ 60.3 µM)	8 (≈ 30.1 µM)	64 (≈ 241 µM)	200 (≈ 754 µM)
CCOC(=O)/C=C\n1ncc2ccccc21	–	> 128	> 128	> 128	> 128	–	–	–	–	–	–
CCOC(=O)/C=C\n1ccc2ccccc21	–	> 128	> 128	> 128	> 128	–	–	–	–	–	–
CCOC(=O)/C=C\Oc1ccsc1C(=O)OC	–	> 128	> 128	> 128	> 128	–	–	–	–	–	–
CCOC(=O)/C=C\Oc1cccc(F)c1	–	> 128	> 128	> 128	> 128	–	–	–	–	–	–
CCOC(=O)/C=C\Sc1cccs1	–	128 (≈ 597 µM)	> 128	> 128	> 128	–	–	–	–	–	–
CCOC(=O)/C=C\n1nnnc1SC	–	128 (≈ 597 µM)	> 128	> 128	> 128	–	–	–	–	–	–
CCOC(=O)/C=C\Oc1ccc2ccccc2c1	–	128 (≈ 528 µM)	> 128	> 128	> 128	–	–	–	–	–	–
CCOC(=O)/C=C\Sc1ccc2ccccc2c1	–	64 (≈ 248 µM)	> 128	128 (≈ 495 µM)	> 128	–	–	–	–	–	–
CCOC(=O)/C=C\Oc1cc(OC)cc(OC)c1	–	128 (≈ 507 µM)	> 128	> 128	> 128	–	–	–	–	–	–
CCOC(=O)/C=C\n1ccnc1	–	> 128	> 128	> 128	> 128	–	–	–	–	–	–
CCOC(=O)/C=C\Sc1ncccn1	–	64 (≈ 304 µM)	> 128	> 128	> 128	–	–	–	–	–	–

Compound	MIC [1] [µg/mL]	MIC [2] [µg/mL]	MIC [3] [µg/mL]	MIC [4] [µg/mL]	MIC [5] [µg/mL]	MIC [6] [µg/mL]	MIC [7] [µg/mL]	MIC [8] [µg/mL]	MIC [9] [µg/mL]	MIC [10] [µg/mL]	IC50 [11] [µg/mL]
CCOC(=O)/C=C\Oc1ccccc1C	–	> 128	> 128	> 128	> 128	–	–	–	–	–	–
CCOC(=O)/C=C\SC1CCCCC1	–	> 128	> 128	> 128	> 128	–	–	–	–	–	–
N#Cc1cccc(/C=C/SC2=NCCS2)c1 [PHENOTHIOSTYRENE]	–	64 (≈ 260 µM)	> 128	> 128	> 128	–	–	–	–	–	–
CCOC(=O)/C=C\Oc1ccc(C(C)(C)C)cc1	–	128 (≈ 515 µM)	> 128	> 128	> 128	–	–	–	–	–	–
CCOC(=O)/C=C\Oc1nc2ccccc2s1	–	128 (≈ 513 µM)	> 128	> 128	> 128	–	–	–	–	–	–
CCOC(=O)/C=C\Sc1ccccc1C(=O)OC	–	64 (≈ 240 µM)	> 128	> 128	> 128	–	–	–	–	–	–
CCOC(=O)/C=C\Oc1cccnc1	–	> 128	> 128	> 128	> 128	–	–	–	–	–	–
CCOC(=O)/C=C\Sc1ccccn1	–	128 (≈ 612 µM)	> 128	> 128	> 128	–	–	–	–	–	–
CCOC(=O)/C=C\Sc1cccc2ccccc12	–	128 (≈ 495 µM)	> 128	> 128	> 128	–	–	–	–	–	–
CO[C@H]1/C=C/O[C@@]2(C)Oc3c(C)c(O)c4c(O)c(c(/C=N/N5CCN(C)CC5)c(O)c4c3C2=O)NC(=O)/C(C)=C\C=C\[C@H](C)[C@H](O)[C@@H](C)[C@@H](O)[C@@H](C)[C@H](OC(C)=O)[C@@H]1C [RIFAMPIN]	< 0.03	64 (≈ 77.8 µM)	–	–	–	–	–	–	–	–	–
CCOC(=O)/C=C\Sc1ccc(C(C)(C)C)cc1	25 (≈ 94.6 µM)	16 (≈ 60.5 µM)	> 128	> 128	> 128	16 (≈ 60.5 µM)	128 (≈ 484 µM)	4 (≈ 15.1 µM)	8 (≈ 30.3 µM)	64 (≈ 242 µM)	150 (≈ 567 µM)
CCOC(=O)/C=C\Sc1ccccc1C(C)C	–	> 128	> 128	> 128	> 128	–	–	–	–	–	–
CCOC(=O)/C=C\Oc1ccc(C(N)=O)cc1	–	> 128	> 128	> 128	> 128	–	–	–	–	–	–
CCOC(=O)/C=C\Oc1ccc(F)cc1	–	> 128	> 128	> 128	> 128	–	–	–	–	–	–
CCOC(=O)/C=C\Sc1ccc(O)cc1	–	64 (≈ 285 µM)	> 128	128 (≈ 571 µM)	128 (≈ 571 µM)	–	–	–	–	–	–
CCOC(=O)/C=C\Oc1ccccc1C(=O)OC	–	> 128	> 128	> 128	> 128	–	–	–	–	–	–
CCOC(=O)/C=C\n1nnc2ccccc21	–	> 128	> 128	> 128	> 128	–	–	–	–	–	–
